The record followed here is ChEMBL document CHEMBL1765009, “Novel hydrazine molecules as tools to understand the flexibility of vascular adhesion protein-1 ligand-binding site: toward more selective inhibitors” (J Med Chem, 2011).

A short description of assay [1]: Selectivity ratio, ratio of IC50 for rat liver MAO-A/MAO-B to IC50 for human recombinant VAP-1.
The target of assay [2] is T1, Monoamine oxidase (Rattus norvegicus, UniProt P19643+P21396).
T1 sequence (P19643 whole entry): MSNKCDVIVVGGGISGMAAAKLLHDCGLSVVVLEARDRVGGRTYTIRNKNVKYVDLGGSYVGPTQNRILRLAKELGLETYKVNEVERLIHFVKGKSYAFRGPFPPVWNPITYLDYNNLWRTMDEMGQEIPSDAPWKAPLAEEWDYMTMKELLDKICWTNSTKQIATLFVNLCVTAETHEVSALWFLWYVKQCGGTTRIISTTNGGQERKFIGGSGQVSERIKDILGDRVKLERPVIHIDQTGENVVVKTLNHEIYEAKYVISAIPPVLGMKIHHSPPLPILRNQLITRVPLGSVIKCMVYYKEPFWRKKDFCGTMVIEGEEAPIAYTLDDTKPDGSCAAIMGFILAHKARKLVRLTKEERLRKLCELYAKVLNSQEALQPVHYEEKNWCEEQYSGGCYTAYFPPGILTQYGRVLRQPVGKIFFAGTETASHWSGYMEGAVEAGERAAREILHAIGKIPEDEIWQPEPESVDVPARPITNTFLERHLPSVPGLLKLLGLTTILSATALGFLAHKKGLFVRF
T1 sequence (P21396 whole entry): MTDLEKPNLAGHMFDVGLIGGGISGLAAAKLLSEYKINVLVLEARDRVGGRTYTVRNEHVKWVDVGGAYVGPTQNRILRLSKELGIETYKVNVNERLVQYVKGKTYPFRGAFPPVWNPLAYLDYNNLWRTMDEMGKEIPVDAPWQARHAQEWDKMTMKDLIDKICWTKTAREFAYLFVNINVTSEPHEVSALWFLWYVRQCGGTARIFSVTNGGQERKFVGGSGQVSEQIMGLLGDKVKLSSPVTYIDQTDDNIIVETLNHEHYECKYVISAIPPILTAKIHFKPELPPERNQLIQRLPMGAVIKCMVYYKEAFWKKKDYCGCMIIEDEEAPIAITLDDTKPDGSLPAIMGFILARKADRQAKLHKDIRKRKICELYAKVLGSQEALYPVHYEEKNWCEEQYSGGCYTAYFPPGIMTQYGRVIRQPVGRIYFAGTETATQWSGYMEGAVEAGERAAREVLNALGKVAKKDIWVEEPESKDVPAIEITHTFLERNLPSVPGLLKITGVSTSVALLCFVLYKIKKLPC
As to the kind of experiment: Inhibition of rat liver MAO-A/MAO-B after 30 mins by coupled colorimetric method. In outline:
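Enzyme source: mitochondrial fraction from rat liver (MAO A plus MAO B), homogenized in 0.1 M phosphate pH 7.4 and isolated by differential centrifugation. Coupled HRP/4-aminoantipyrine colorimetric assay with 1 mM vanillic acid as chromogen. Inhibitor (1 nM–50 µM) was preincubated 30 min at 37 °C, then tyramine added (0.5 mM final), 1 h at 37 °C, A490 read. IC50 given as mean ± SEM of 2–4 experiments.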

Assay [3] concerns the target T2, Amine oxidase [copper-containing] 3 (Homo sapiens, UniProt Q16853).
T2 sequence (Q16853 whole entry): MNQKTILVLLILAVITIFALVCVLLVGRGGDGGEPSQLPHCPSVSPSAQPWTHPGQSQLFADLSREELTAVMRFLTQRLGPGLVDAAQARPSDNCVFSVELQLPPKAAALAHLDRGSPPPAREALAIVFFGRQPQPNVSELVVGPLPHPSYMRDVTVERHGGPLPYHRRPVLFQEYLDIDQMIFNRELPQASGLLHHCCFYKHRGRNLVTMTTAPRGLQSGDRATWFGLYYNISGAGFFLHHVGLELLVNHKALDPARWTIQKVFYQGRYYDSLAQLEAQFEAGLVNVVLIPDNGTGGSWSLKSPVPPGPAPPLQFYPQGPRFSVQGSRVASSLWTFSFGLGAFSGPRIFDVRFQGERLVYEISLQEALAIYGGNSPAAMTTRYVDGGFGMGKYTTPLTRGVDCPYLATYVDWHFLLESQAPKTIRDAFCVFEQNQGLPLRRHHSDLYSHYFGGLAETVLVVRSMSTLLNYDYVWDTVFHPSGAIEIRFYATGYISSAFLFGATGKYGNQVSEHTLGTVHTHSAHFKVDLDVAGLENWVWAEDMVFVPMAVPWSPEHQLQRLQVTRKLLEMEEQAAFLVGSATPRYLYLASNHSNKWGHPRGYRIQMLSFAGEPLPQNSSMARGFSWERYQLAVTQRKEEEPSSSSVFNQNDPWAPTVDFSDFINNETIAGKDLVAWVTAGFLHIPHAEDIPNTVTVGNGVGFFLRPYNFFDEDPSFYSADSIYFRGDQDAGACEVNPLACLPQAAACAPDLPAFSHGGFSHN
As to the kind of experiment: Inhibition of human recombinant VAP-1 expressed in CHO cells after 30 mins by coupled colorimetric method. It counts as cell-based. In a few lines:
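Enzyme source: clarified lysate of CHO cells stably transfected with full-length human VAP-1 cDNA. The lysate was made in 150 mM NaCl, 10 mM Tris pH 7.2, 1.5 mM MgCl2 and 1% NP40 at 4 °C overnight. Reaction started with 1 mM benzylamine, 1 h at 37 °C, A490 read. IC50 given as mean ± SEM of 2–4 experiments.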

For `CN(N)[C@@H](c1ccccc1)[C@@H](O)c1ccccc1`, the Ratio IC50 in assay [1] was 72. Further, the IC50 in assay [2] worked out at 85 µM; in assay [3], 1.18 µM.

As to `CN(N)[C@H](c1ccccc1)[C@H](O)c1ccccc1`, the Ratio IC50 in assay [1] came out at 90. In addition, the IC50 was found to be 99 µM in assay [2] and 1.06 µM in assay [3].

Turning to `NNC[C@@H](O)c1ccccc1`, the Ratio IC50 in assay [1] amounted to 65. For the same molecule, the IC50 in assay [2] came out at 9.8 µM; in assay [3], 0.15 µM.

As to `CCCC(NN)C(O)c1ccccc1` (mixture of isomers), the Ratio IC50 in assay [1] was 9. In addition, the IC50 was 11 µM in assay [2] and 1.2 µM in assay [3].

In the case of `NNC[C@H](O)c1ccccc1`, in assay [1], the Ratio IC50 was 250. Also, the IC50 turned out to be 9.9 µM in assay [2] and 0.04 µM in assay [3].

Take `CN(N)[C@H](c1ccccc1)[C@@H](O)c1ccccc1`: the Ratio IC50 in assay [1] is 320. In addition, the results for the IC50 in assay [2] and in assay [3] were 105 µM and 0.33 µM, respectively.

Regarding `NN[C@@H](c1ccccc1)[C@H](O)c1ccccc1` (relative stereo), in assay [1], the Ratio IC50 was 0.7. The IC50 in assay [2] was 34 µM; in assay [3], 50 µM.

For the molecule `CN(N)[C@@H](c1ccccc1)[C@H](O)c1ccccc1`, the Ratio IC50 in assay [1] worked out at 250. Also, the IC50 in assay [2] stood at 70 µM; in assay [3], 0.28 µM.
